Hits are enriched below; roughly 3% of the tested compounds scored in any of these assays.
ANO1 activ: activators or potentiators of mouse TMEM16A chloride channel; Q8BHY3; HEK293 TMEM16A/YFP-H148Q/I152L, iodide quench fluorescence; stronger effect = lower value; B-score at 10 µM; 340,000 tested, 0.3% active;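 active = fluorescence-ratio B-score plate-corrected deviation score at least 3 library SD below zero, with starting fluorescence score within 5 deviations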;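 also: channel opened by trigger with iodide after compound preincubation; score built on the fluorescence ratio of max minus min over baseline; more negative score means more quench and so TMEM16A activation or potentiation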
SR-BI uptake up: activators of SR-BI mediated HDL lipid uptake; CHO ldlA[mSR-BI] cells, DiI-HDL uptake fluorescence, 3 h; 100 = double the neutral-control signal; activation, % at 12.5 µM; 320,000 tested, 0.096% active; AID 504775;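 active = mean replicate activation of at least 60% and every replicate at or above 60%; inconclusive = mean or all-replicate condition met, but not both; inactive = mean below 60% and not all replicates reaching 60%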;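 also: 0% = median plate neutral-control signal and 100% = twice that signal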
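System: LDL receptor-deficient CHO ldlA cells overexpressing murine SR-BI | Timing: 3 h uptake period with compound, 37 °C | Medium: HEPES-buffered (25 mM, pH 7.4) F12 plus 0.5% BSA | Dosing: Single-point compound dose | Signal: Bottom-read fluorescence, 550/595 nm | Read-out: Retained DiI signal reflecting DiI-HDL uptake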
TMEM16A inh: mouse TMEM16A channel inhibition, primary screen | Q8BHY3 | HEK293 TMEM16A/YFP iodide influx fluorescence, ionomycin | normalized B-score (activity score, 25-100; higher = stronger inhibition) at 10 µM | 310,000 tested, 1.2% active | AID 588511;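 active = ratio plate-corrected score three or more library SD toward inhibition, starting fluorescence score within five deviations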;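 also: score derived from kinetic fluorescence span divided by baseline fluorescence per well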
SR-BI HDL uptake: blocks mouse SR-BI lipid uptake from DiI-HDL; Q61009; ldlA[mSR-BI] CHO cells, DiI-HDL uptake fluorescence, 3 h; inhibition, % at 12.5 µM; 320,000 tested, 0.96% active;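 active = mean replicate inhibition of at least 70% and a set share of replicates each scoring 70 or more; inconclusive = meets just one of the two criteria; inactive = fails both criteria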;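 also: 0% = median of neutral control wells and 100% = median of positive control wells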
Target sequence (Q61009 whole entry, looked up): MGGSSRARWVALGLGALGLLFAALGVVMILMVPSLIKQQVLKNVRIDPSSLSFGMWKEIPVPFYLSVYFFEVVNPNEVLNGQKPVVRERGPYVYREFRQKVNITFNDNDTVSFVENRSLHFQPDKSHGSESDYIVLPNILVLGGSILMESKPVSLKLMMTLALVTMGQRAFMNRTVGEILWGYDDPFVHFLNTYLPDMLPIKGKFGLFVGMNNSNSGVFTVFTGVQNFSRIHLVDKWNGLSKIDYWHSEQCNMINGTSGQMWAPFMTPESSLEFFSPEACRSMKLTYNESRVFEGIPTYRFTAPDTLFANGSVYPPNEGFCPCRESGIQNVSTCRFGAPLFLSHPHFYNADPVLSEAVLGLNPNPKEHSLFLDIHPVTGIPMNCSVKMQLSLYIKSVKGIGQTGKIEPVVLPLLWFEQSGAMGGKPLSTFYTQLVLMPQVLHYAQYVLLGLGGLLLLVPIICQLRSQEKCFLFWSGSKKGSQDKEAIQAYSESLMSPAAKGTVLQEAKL
Kir21 inh: blocks the mouse Kir2.1 inward-rectifier potassium channel; B-score at 10 µM; HEK293-Kir2.1, FluxOR thallium flux fluorescence; stronger effect = lower value; AID 1672; 310,000 tested, 0.85% active;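 active = fluorescence ratio B-score at or below minus 3 SD of library scores, with starting-brightness B-score within 2 SD, cut at about -4.2 in these data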;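 also: channel flux triggered by added potassium and thallium sulfate stimulus; B-score of peak minus minimum fluorescence over baseline after thallium stimulus; more negative B-score means stronger Kir2.1 block with less thallium influx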
DNA FID counter: counter-screen for HCV NS3 helicase inhibitors: DNA intercalator displacement. DNA fluorescent intercalator displacement, fluorescence. inhibition, % at 7.9 µM. 290,000 tested, 0.17% active. AID 1845; in the data active = inhibition above about 37%;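 also: 0% = vehicle and 100% = reference compound; higher means more ethidium bromide displaced from hairpin DNA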
TMEM16A reconf: reconfirmed blocker of mouse TMEM16A calcium-activated chloride channel. HEK293 TMEM16A/YFP-H148Q, iodide quench fluorescence; ionomycin added to raise cell calcium. shares compounds with TMEM16A inh. 2,300 tested, 39% active. inhibition, % at 10 µM;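 active = mean duplicate percent inhibition, scaled so buffer wells are 0 and the reference blocker 100, over three buffer SD above buffer mean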
HEK293 Ca mobil: alters calcium mobilization in TMEM16A HEK293 cells, counter-screen; calcium response (% of ionomycin), % at 10 µM; AID 652231; TMEM16A/YFP HEK293, Fluo4 calcium mobilization; 2,300 tested, 2% active; shares compounds with TMEM16A inh;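 active = duplicate-averaged calcium signal over 20% of the ionomycin maximum, relative to buffer baseline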;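 also: each well's signal is peak minus trough fluorescence divided by its pre-addition baseline; 0% = buffer wells and 100% = ionomycin wells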
Parental YFP cnt: acts in parental YFP-HEK293 cells lacking TMEM16A, counter-screen; iodide YFP quench, ionomycin; AID 652233; 2,300 tested, under 10 active; shares compounds with TMEM16A inh; YFP ratio F(max-min)/F0 at 10 µM;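 active = yellow fluorescent protein signal ratio exceeding the buffer control mean by over 5 SD of those controls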;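 also: ratio is mean of duplicate wells from kinetic YFP trace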
ClC-1 inh: blocks the rat ClC-1 voltage-dependent chloride channel; shares compounds with TMEM16A inh; CHO ClC-1-YFP, iodide influx fluorescence quench; iodide control reads 0, buffer control 100; ratio percent, % at 10 µM; 2,300 tested, under 10 active;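 active = duplicate-mean ratio percent above the mean of iodide-only control wells, which defines zero, plus 5 of their SD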;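 also: higher percent means stronger block of ClC-1 iodide influx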
* marks the source's active call; other numbers are inactive results; i = inactive; ? = inconclusive; nt = no result given.

SMILES	ANO1 activ	SR-BI uptake up	TMEM16A inh	SR-BI HDL uptake	Kir21 inh	DNA FID counter	TMEM16A reconf	HEK293 Ca mobil	Parental YFP cnt	ClC-1 inh
CCOc1cc(/C=N/NC(=O)c2nnn(-c3nonc3N)c2C)ccc1OCc1ccc(F)cc1	i	nt	i	58	-0.85	-15	nt	nt	nt	nt
CC(=O)c1c(C)[nH]c(C(=O)OCC(=O)Nc2ccc(Cl)c(S(=O)(=O)N(C)C)c2)c1C	i	nt	i	nt	0.02	-13	nt	nt	nt	nt
Cc1cccc(NC(=O)c2ccc(CN3CCN(Cc4ccccc4)CC3)cc2)c1	i	9	25*	-9	-1	7	i	i	-0.87	-12
CCOc1cc(CNn2nnnc2N)cc(Cl)c1OCC(=O)NC(C)(C)C	i	-1	i	1	-1.9	-25	nt	nt	nt	nt
CN(C)S(=O)(=O)c1cccc(N=C2SCCN2Cc2ccccc2)c1	i	-35	100*	35	1.5	-25	36%*	i	-0.87	-8
CC(C)c1ccc(OCc2ccc(C(=O)N3CCCC3)o2)cc1	i	nt	25*	nt	-0.96	-31	53%*	i	-1.1	-15
N#Cc1c(C(F)(F)F)cc(-c2ccc(F)cc2)[nH]c1=O	i	13	i	-13	0.28	-8	nt	nt	nt	nt
Cc1ccc(NC(=O)CN(C)C(=O)COC(=O)CNS(=O)(=O)c2ccc(F)c(F)c2F)cc1	i	12	i	-12	0.54	nt	nt	nt	nt	nt
O=C(CSc1nc2ccccc2c(=O)n1CC1CCCO1)NCC1CCCO1 (stereo unspecified)	i	-5	100*	5	-0.97	-9	i	i	-1.2	-8
Cc1ccc(-n2c(SCc3ccc([N+](=O)[O-])cc3)nc3ccccc3c2=O)cc1	i	-41	25*	41	0.45	3	i	i	-0.85	-10
O=C(Cc1coc2ccc3ccccc3c12)NCc1ccccc1	i	-8	100*	8	-1.1	-8	i	i	-0.99	-6
COCCC(=O)N1CCC(n2nccc2NC(=O)CCc2ccccc2)CC1	i	5	i	-5	1.6	-7	nt	nt	nt	nt
CCc1cccc(C)c1NC(=O)CSc1nc2ccc(N3C(=O)c4ccccc4C3=O)cc2s1	i	-62	i	62	0	-5	nt	nt	nt	nt
CN(Cc1cccs1)C(=O)CCc1c[nH]c2ccccc12	i	-7	i	7	1.1	-10	nt	nt	nt	nt
O=C(O)CSc1ncnc2sc(-c3ccccc3)cc12	i	6	i	-6	-1.6	-19	nt	nt	nt	nt
O=C(CSCc1nc2ccccc2[nH]1)N1CCN(c2ccc(F)cc2)CC1	i	-10	25*	10	0.26	-16	20%*	i	-0.98	-16
CCCOc1ccc(NC(=O)C2CC(=O)N3CCCN=C3S2)cc1 (stereo unspecified)	i	5	25*	-5	0.83	-9	i	i	-1.1	-16
Cc1cc(C)c(S(=O)(=O)N2CCCc3ccccc32)c(C)c1	i	-2	25*	2	-1.2	-19	32%*	i	-1.2	-10
COc1cc(NC(=O)c2cnc(N)o2)cc(C(=O)Nc2cccc(C(F)(F)F)c2)c1	i	-48	100*	48	1.1	nt	46%*	i	-0.87	-14
CCN1/C(=C/c2ccc3ccccc3[n+]2CCCS(=O)(=O)[O-])C=Cc2cc(C)ccc21	i	-4	i	4	-0.06	-15	nt	nt	nt	nt
COc1ccc(/C=C/c2nc(S(=O)(=O)c3ccccc3)c(N(C)C)o2)cc1	i	-13	i	13	0.18	-10	nt	nt	nt	nt
Cc1nnc(SCc2cccc(Oc3ccccc3)c2)n1N	i	11	25*	-11	-0.26	-9	i	i	-1	-20
COc1cccc(C(=O)N2CCN(C(=O)C3CC3)CC2)c1	i	13	nt	-13	0.12	-2	nt	nt	nt	nt
CN(C)c1ccc(/C=C/c2nc3ccccc3s2)cc1	i	-8	i	8	0.28	-4	nt	nt	nt	nt
CCC1c2ccc(C)n2CCN1C(=O)Nc1cc(Cl)ccc1OC (stereo unspecified)	i	nt	i	nt	1.1	-3	16%*	i	-0.98	-10
SMILES	ANO1 activ	SR-BI uptake up	TMEM16A inh	SR-BI HDL uptake	Kir21 inh	DNA FID counter	TMEM16A reconf	HEK293 Ca mobil	Parental YFP cnt	ClC-1 inh
COc1cc(/C=N/NC(=O)c2ccc(CN3C(=O)c4cccc5cccc3c45)cc2)cc(OC)c1O	i	-68	i	68	-2.2	-28	nt	nt	nt	nt
CC(=O)c1ccc(NC(=O)Nc2cccc(Cl)c2)cc1	i	-13	25*	13	-0.39	5	54%*	i	-1.1	-27
O=S(=O)(Nc1nc(-c2ccccc2)cs1)c1cc(Cl)ccc1Cl	i	6	25*	-6	-0.31	-39	24%*	i	-1.1	-10
CC(C)CN1C(=O)c2ccc(C(=O)Nc3ccncc3)cc2C1=O	i	0	25*	0	-1.7	6	27%*	i	-0.99	-18
COc1ccccc1/C=N\NC(=O)c1c(C)nc2ccc(Cl)cn12	i	-45	i	45	-0.16	-13	nt	nt	nt	nt
O=C(c1cc(COc2ccc(F)cc2Cl)on1)N1CCCCCC1	i	3	i	-3	-0.78	-38	nt	nt	nt	nt
NCCc1nnc(SCC(=O)c2ccc(Cl)cc2)o1	i	13	i	-13	-0.42	3	nt	nt	nt	nt
O=C(NCc1ccccc1)c1cccc(COc2ccc3c(c2)CCC3)c1	i	11	i	-11	1.1	-26	nt	nt	nt	nt
C[C@H](CO)N1C[C@H](C)[C@@H](CN(C)S(C)(=O)=O)Oc2ccc(NC(=O)Nc3ccccc3)cc2C1=O	i	7	nt	-7	nt	nt	nt	nt	nt	nt
O=C(NC1CCC(O)CC1)C1CCN(S(=O)(=O)c2c(Cl)cccc2Cl)CC1 (stereo unspecified)	i	-20	nt	20	nt	nt	nt	nt	nt	nt
N#Cc1nc(COc2cccc(Cl)c2)oc1NCc1ccco1	i	-11	i	11	0.66	-12	i	i	-1.3	-6
